Hits are enriched below; roughly 1.4% of the tested compounds scored in any of these assays.
FXIa inh: blocks human coagulation factor XIa protease activity | purified FXIa, Boc-Glu-Ala-Arg-AMC fluorogenic substrate | 220,000 tested, 0.14% active | inhibition, % at 5 µM | P03951;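 active = inhibition of at least 40%; inactive = inhibition below 40%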;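 also: fluorescence of freed AMC excited at 355 nm; 0% = enzyme without compound and 100% = no enzyme blank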
Target sequence (P03951 19-387 limits assumed): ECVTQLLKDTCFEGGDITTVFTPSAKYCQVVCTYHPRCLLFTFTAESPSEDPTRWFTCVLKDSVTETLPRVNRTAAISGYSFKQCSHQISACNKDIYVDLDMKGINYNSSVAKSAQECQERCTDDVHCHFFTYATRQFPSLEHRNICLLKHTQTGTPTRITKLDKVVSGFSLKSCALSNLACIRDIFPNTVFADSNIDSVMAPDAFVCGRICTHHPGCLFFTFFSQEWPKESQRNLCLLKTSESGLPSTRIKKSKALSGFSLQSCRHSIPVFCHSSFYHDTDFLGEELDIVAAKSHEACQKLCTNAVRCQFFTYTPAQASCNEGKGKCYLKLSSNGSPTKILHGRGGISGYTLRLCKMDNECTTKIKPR
Target sequence (P03951 388-625 limits assumed): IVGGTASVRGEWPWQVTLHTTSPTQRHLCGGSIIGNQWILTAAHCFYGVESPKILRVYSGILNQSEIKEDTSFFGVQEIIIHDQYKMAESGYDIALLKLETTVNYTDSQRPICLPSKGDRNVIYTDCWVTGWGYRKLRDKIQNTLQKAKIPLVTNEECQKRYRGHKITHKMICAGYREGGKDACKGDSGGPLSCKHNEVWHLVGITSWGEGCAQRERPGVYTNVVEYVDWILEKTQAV
hK5 inh: inhibitors of human kallikrein 5. AID 873. recombinant hK5, fluorogenic AMC substrate cleavage. 210,000 tested, 0.59% active. inhibition, % at 5 µM. Q9Y337;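 active = inhibition of 40% or more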;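 also: 0% = enzyme controls without compound and 100% = no-enzyme blanks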
Thrombin inh: thrombin (human) inhibition. 220,000 tested, 0.26% active. inhibition, % at 5 µM. alpha-thrombin, Boc-VPR-AMC fluorogenic substrate cleavage. P00734;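 active = inhibition at or above 40%; inactive = inhibition below 40%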;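 also: 0% = enzyme with no compound and 100% = wells without enzyme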
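Material: Human alpha-thrombin protein | Buffer or medium: pH 7.5 Tris-saline with Tween 20 | Reagent: Boc-VPR-AMC substrate, 15 µM final | Schedule: Reaction at ambient temperature | Detection: AMC fluorescence at 355 nm excitation and 460 nm emission | Evaluation: Percent inhibition scaled between no-compound controls and no-enzyme blanks | Controls: no-compound enzyme wells and no-enzyme blanks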
Calpain2 inh: calpain II (pig) inhibition; purified calpain II, fluorogenic peptide substrate, 30 min; inhibition, % at 16 µM; 220,000 tested, 0.37% active; AID 1236;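 active = inhibition above about 50%, limit read from the data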
FXIIa inh 1536: blocks human coagulation factor XIIa protease activity | P00748 | purified FXIIa, Boc-QGR-AMC fluorogenic substrate, 2 h | AID 800 | 220,000 tested, 0.3% active | inhibition, % at 5 µM; in the data active = inhibition above about 40%;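 also: 0% = enzyme with no compound and 100% = blank without enzyme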
Active calls of the source: *; / = no result shown.

SMILES | FXIa inh | hK5 inh | Thrombin inh | Calpain2 inh | FXIIa inh 1536
CCn1ncc(Br)c1C(=O)Nc1ncc(C)s1 | 5 | -2 | / | 10 | 5
O=C(c1cc2ccccc2oc1=O)N(Cc1ccccc1)Cc1ccc2c(c1)OCO2 | 3 | 0 | -18 | -8 | 10
CCOc1ccc(N(CC(=O)Nc2ccccc2C)S(=O)(=O)c2c(C)[nH]c(=O)[nH]c2=O)cc1 | 2 | 0 | 3 | 23 | 10
CO/N=C/c1ccc(Sc2ccccc2N)c([N+](=O)[O-])c1 | -2 | -3 | -6 | 62* | 44*
COc1ccc2nc3cccc(OC)c3nc2c1 | 0 | 5 | -3 | 22 | 3
CC(C)c1ccc(-c2c(C#N)c(N)nc(SCC(=O)N3CCCCCC3)c2C#N)cc1 | -6 | -2 | 41* | -112 | 5
COCCN(C(=O)C1CC1)c1nnc(-c2ccc(C)cc2)s1 | 34 | -4 | 1 | 14 | 64*
CCc1nnc(NC(=O)[C@@H](NC(=O)c2ccc(C(C)(C)C)cc2)C(C)C)s1 | 7 | -1 | 3 | -4 | 15
COc1ccc(C2N(c3ccccc3)CCN2c2ccccc2)cc1O | 34 | 18 | 9 | -4 | 46*
COc1ccc(S(=O)(=O)n2nc(OC(=O)c3ccccc3)cc2N)cc1 | 35 | 51* | 4 | 11 | 23
CC(CN1C(C)CCCC1C)OC(=O)c1ccccc1Cl (configuration not stated) | 1 | 0 | -4 | 14 | 5
CC(/C=C1\SC(=S)N(c2ccc(C(=O)O)cc2)C1=O)=C\c1ccccc1 | 8 | 8 | -2 | 73* | 14
COCCNC(=O)c1nn(-c2cc(OC)cc(OC)c2)c(=O)c2ccccc12 | 15 | 66* | 8 | 11 | 18
N#C/C(=N\Nc1ccccc1)C(N)=S | 35 | 27 | 38 | 9 | 107*
O=C(O)/C=C/C(=O)N1CCN(S(=O)(=O)c2cc(C(F)(F)F)ccc2Cl)CC1 | 34 | 53* | 18 | 10 | 31
COCCCNC(=O)Cc1coc2ccc3ccccc3c12 | 3 | -9 | 1 | -85 | 8
Cc1nonc1OCCNCCNc1ccccc1[N+](=O)[O-] | 1 | -5 | 6 | 5 | 11
COc1ccc(NS(=O)(=O)c2ccc3oc(SC4CCOC4=O)nc3c2)cc1 (configuration not stated) | -3 | -6 | -4 | 28 | -9
COc1ccccc1NC(=O)N1CCN(CCc2ccccc2)CC1 | 2 | 4 | 0 | -27 | 10
O=C(NC1CCCCCCC1)C1c2ccccc2C(=O)N1Cc1cccs1 (configuration not stated) | 0 | -2 | 1 | 13 | 9
Cc1ccc(Sc2cc(Cl)nc(N)n2)cc1 | 10 | 77* | 23 | 5 | 20
COc1ccc(/C=C/C(=O)c2ccc(NC(=O)c3cccs3)cc2)cc1OC | -2 | -19 | 12 | -111 | 10
COc1ccc(CCNC(=O)Cn2nnc(-c3cccc(OC)c3OC)n2)cc1OC | 2 | 5 | -14 | 12 | -9
Cc1ccnc(NC(=O)CCCOc2ccc(Cl)cc2C)c1 | 35 | 41* | 6 | 46 | 27
COc1ccc(CNc2nc3c(c(=O)n(Cc4ccc(Br)cc4)c(=O)n3C)n2C)cc1 | -3 | -5 | -1 | 89* | 2
SMILES | FXIa inh | hK5 inh | Thrombin inh | Calpain2 inh | FXIIa inh 1536
O=C(O)Cn1c(SCCOc2ccccc2)nc2ccccc21 | -1 | 42* | 4 | 15 | 23
CC(C)NC(=O)c1onc(CSc2cccc(F)c2)c1C(=O)O | 4 | -22 | -5 | -12 | 10
COc1ccccc1C(=O)Nc1ccc(S(=O)(=O)NC2=NCCCCC2)cc1 | 26 | 52* | 13 | 32 | 25
Fc1ccc(N2CCN(c3nnnn3-c3ccccc3)CC2)cc1 | 4 | 1 | -2 | 6 | 11
COc1ccc(CNc2nc(-c3cccnc3)nn2C(=O)C(C)C)cc1 | -2 | -15 | 99* | -34 | 3
COc1ccc(/C(N)=N/OC(=O)Cc2ccccc2[N+](=O)[O-])cc1 | 7 | -7 | 2 | 57* | 15
O=C(Nc1ccc(N2CCOCC2)cc1)c1ccncc1 | -1 | -12 | -4 | -13 | 6
O=C(CCCN1C(=O)c2ccccc2C1=O)N1CCCCC1 | 1 | -11 | -2 | 11 | 5
C=C(C)COc1ccc(-c2[nH]ncc2Oc2cccc(OC)c2)c(O)c1 | 2 | 63* | 20 | 57* | 29
Nc1nnc(SCC(=O)N2CCN(c3cccc(Cl)c3)CC2)n1-c1ccccc1 | 10 | -9 | 5 | -12 | 19
CCOc1ncccc1C(=O)Nc1cccc(-c2nnc3n2CCCCC3)c1 | -3 | 2 | 2 | -24 | /
O=C(CCC1CCCCC1)NNC(=O)NC12CC3CC(CC(C3)C1)C2 | 4 | -9 | 1 | 9 | 17
O=C(N/N=C/c1cc2cc3c(cc2nc1Cl)OCO3)c1ccncc1 | 4 | 6 | 4 | -155 | 6
CC(=O)N/N=C/C1=CCC2CC1C2(C)C (configuration not stated) | -4 | 0 | -7 | 17 | 6
CC(=O)c1cc(OC(=O)c2ccncc2)ccc1OC(=O)c1ccncc1 | -1 | -31 | -4 | -98 | 1
Cc1ccccc1/C=C1\SC(=S)N(/N=C/c2cc([N+](=O)[O-])ccc2O)C1=O | 2 | 5 | 56* | -87 | 13
Nn1c(SCC(=O)N2CCc3ccccc3C2)nnc1-c1cccs1 | 19 | 52* | 17 | 27 | 20
COc1ccccc1C(=O)N1c2ccccc2Sc2ccccc21 | 0 | -5 | -8 | 29 | -1
COc1ccc(CC(=O)Nc2ccccc2N2CCOCC2)cc1OC | 2 | 4 | -5 | -16 | 7
COc1ccc(-c2cc(C(=O)N3CCCc4ccccc43)no2)cc1 | 5 | -19 | 2 | 53* | 14
CCOC(=O)c1sc(N(C)C(C)=O)nc1C | 19 | -4 | 1 | 9 | 42*
O=C(O)CCCNS(=O)(=O)c1cccc2nsnc12 | -6 | -1 | -4 | 22 | 25
N#C/C(=C\c1cccnc1)c1nc2ccccc2[nH]1 | 63* | 39 | 11 | -19 | 32
O=C(Nc1ccc(N2CCOCC2)cc1)c1cnsn1 | 2 | 51* | 13 | 8 | 6
CC(=O)NC(C)c1ccc(Cl)c(Cl)c1 (configuration not stated) | 14 | 68* | 16 | 14 | 0
CCOC(=O)NC1(C(F)(F)F)NC(=O)N(c2ccc(F)cc2)C1=O (configuration not stated) | 2 | -1 | -6 | 16 | 14
Cc1ccc(C(=O)Nc2nc(C)c(C(=O)Nc3ccc4c(c3)CCC4)s2)cc1 | 7 | -10 | 2 | -76 | 13
